These results are taken from ChEMBL document CHEMBL3526048, “In vitro metabolism of rivoglitazone, a novel peroxisome proliferator-activated receptor γ agonist, in rat, monkey, and human liver microsomes and freshly isolated hepatocytes” (Drug Metab Dispos, 2011).

The target of data set [1] is T1, UDP-glucuronosyltransferase 2B7 (Homo sapiens, UniProt P16662).
T1 sequence (P16662 whole entry): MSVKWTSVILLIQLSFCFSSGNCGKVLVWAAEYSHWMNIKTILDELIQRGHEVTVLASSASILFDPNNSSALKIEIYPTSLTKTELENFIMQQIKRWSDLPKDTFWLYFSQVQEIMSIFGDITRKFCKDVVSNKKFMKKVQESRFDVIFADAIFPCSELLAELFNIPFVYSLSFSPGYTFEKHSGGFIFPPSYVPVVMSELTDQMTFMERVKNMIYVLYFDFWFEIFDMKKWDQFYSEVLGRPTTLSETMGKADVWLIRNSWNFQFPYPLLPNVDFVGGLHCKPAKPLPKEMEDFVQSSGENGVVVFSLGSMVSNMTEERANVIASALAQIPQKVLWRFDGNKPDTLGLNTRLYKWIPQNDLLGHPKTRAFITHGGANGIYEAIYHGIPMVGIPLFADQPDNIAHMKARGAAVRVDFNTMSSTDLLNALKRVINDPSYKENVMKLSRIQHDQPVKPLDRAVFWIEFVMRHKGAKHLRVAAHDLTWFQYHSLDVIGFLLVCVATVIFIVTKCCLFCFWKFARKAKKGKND
In words: Activity of human UGT2B7 expressed in microsomes isolated from baculovirus infected insect cell assessed as enzyme-mediated 5-(4-((6-methoxy-1H-benzo[d]imidazol-2-yl)methoxy)benzyl)thiazolidine-2,4-dione formation at 20 uM after 4 hrs by radio-HPLC/LC-MS/MS analysis in presence of NADPH-generating system and NADPH-generating system/SAM in presence of UDPGA and UDPGA/SAM. Type of data set: ADME.

The target of a further data set is T2, Cytochrome P450 1A2 (Homo sapiens, UniProt P05177).
T2 sequence (P05177 whole entry): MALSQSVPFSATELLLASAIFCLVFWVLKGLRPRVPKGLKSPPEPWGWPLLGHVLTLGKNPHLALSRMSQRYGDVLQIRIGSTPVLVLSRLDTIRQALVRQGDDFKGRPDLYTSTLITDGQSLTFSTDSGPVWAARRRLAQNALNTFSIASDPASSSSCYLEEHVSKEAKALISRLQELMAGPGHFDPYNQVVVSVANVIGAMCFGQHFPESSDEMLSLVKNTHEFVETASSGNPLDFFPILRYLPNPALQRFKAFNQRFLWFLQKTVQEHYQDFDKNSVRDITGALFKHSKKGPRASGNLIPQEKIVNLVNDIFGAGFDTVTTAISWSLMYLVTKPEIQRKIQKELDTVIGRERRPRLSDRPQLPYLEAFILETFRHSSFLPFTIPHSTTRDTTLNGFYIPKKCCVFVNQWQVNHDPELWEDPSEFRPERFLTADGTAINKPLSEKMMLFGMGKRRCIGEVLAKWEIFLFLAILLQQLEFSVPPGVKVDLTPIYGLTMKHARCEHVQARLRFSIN
In words: Activity of human CYP1A2 expressed in microsomes isolated from baculovirus infected insect cell assessed as enzyme-mediated 3-(4-((6-methoxy-1-methyl-1H-benzo[d]imidazol-2-yl)methoxy)phenyl)-2-(methylsulfinyl)propanamide formation at 20 uM after 2 hrs by radio-HPLC/LC-MS/MS analysis in presence of NADPH-generating system/SAM. Type of data set: ADME.

Data set [2] can be described thus: Drug metabolism in rat hepatocytes assessed as formation of 5-(4-((6-methoxy-1H-benzo[d]imidazol-2-yl)methoxy)benzyl)thiazolidine-2,4-dione at 30 uM after 3 hrs by radio-HPLC/LC-MS/MS analysis in presence of NADPH-generating system and NADPH-generating system/SAM. Type of data set: ADME, cell-based, Hepatocyte.
Data set [3] deals with T3, UDP-glucuronosyltransferase 1A4 (Homo sapiens, UniProt P22310).
T3 sequence (P22310 whole entry): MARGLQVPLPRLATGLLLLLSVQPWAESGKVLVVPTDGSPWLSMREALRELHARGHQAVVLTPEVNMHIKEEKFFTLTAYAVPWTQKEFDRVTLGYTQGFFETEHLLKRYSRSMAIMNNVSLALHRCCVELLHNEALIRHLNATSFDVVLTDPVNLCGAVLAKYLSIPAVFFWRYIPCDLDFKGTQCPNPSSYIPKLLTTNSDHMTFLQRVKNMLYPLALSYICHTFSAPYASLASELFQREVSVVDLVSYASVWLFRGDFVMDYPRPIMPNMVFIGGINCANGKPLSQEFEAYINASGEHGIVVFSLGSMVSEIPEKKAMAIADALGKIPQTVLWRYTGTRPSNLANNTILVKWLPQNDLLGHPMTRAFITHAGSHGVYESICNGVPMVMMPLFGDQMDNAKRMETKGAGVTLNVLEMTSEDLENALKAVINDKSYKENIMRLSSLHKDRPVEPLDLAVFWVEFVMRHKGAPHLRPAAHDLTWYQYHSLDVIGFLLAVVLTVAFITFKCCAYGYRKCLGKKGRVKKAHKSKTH
As to the kind of experiment: Activity of human UGT1A4 expressed in microsomes isolated from baculovirus infected insect cell assessed as enzyme-mediated (2S,3S,4S,5R,6R)-3,4,5-trihydroxy-6-(5-(4-((6-methoxy-1-methyl-1H-benzo[d]imidazol-2-yl)methoxy)benzyl)-2,4-dioxothiazolidin-3-yl)tetrahydro-2H-pyran-2-carboxylic acid formation at 20 uM after 4 hrs by radio-HPLC/LC-MS/MS analysis in presence of UDPGA. Type of data set: ADME.

Data set [4] concerns the target T4, UDP-glucuronosyltransferase 1A3 (Homo sapiens, UniProt P35503).
T4 sequence (P35503 whole entry): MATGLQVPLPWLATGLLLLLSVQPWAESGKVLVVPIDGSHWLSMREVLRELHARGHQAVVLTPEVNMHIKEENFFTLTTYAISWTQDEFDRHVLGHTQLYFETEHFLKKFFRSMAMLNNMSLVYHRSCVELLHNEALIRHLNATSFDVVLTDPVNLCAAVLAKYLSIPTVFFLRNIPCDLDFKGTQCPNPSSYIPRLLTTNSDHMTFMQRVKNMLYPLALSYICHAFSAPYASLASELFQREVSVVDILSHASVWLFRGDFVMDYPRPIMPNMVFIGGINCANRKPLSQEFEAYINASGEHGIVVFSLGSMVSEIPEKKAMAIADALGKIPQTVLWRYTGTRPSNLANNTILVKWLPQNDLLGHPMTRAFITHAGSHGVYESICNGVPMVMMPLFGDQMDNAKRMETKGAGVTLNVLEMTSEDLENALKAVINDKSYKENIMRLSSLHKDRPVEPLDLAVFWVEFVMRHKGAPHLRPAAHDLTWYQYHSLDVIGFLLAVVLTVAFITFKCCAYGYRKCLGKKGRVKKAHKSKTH
In words: Activity of human UGT1A3 expressed in microsomes isolated from baculovirus infected insect cell assessed as enzyme-mediated 2-((4-((2,4-dioxothiazolidin-5-yl)methyl)phenoxy)methyl)-1-methyl-1H-benzo[d]imidazol-6-yl hydrogen sulfate formation at 20 uM after 4 hrs by radio-HPLC/LC-MS/MS analysis. Type of data set: ADME. The method, boiled down:
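Alamethicin (50 μg/mg protein, 15 min on ice) pretreated expressed human UGT microsomes (1 mg/ml protein) from baculovirus-infected insect cells. Incubation with [¹⁴C]rivoglitazone (20 μM) in 100 mM Tris-HCl (pH 7.5) with 10 mM MgCl₂, started by 5 mM UDPGA, 4 h at 37°C with shaking. UGT insect-cell control supersomes were run alongside. Acetonitrile stop, concentrated supernatant analysed by radio-HPLC, LC-MS and LC-MS/MS.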

Regarding `COc1ccc2nc(COc3ccc(C[14CH]4SC(=O)NC4=O)cc3)n(C)c2c1.Cl` (racemic), the Drug metabolism result in data set [1] is “metabolite_not_detected”; on Cytochrome P450 1A2, “metabolite_not_detected”; in data set [2] it was “metabolite_detected”; in data set [3], “metabolite_not_detected”; in data set [4], “metabolite_not_detected”.
